Experimental data pooled from the literature.
Compare with care: the assays were run in different laboratories.
CDK2 with cyclin E1: Cyclin-dependent kinase 2, with cyclin E1 (CDK2, Homo sapiens, UniProt P24941)
SCN5A: Sodium channel protein type 5 subunit alpha (SCN5A, Homo sapiens, UniProt Q14524)
Genome polyprotein protease: Genome polyprotein, protease (ZIKV, UniProt A0A024B7W1)

| SMILES | target | test | setting | IC50 [µM] |
| --- | --- | --- | --- | --- |
| N=C1CCCN1Cc1[nH]c(=O)[nH]c(=O)c1Br | Thymidine phosphorylase (Homo sapiens, UniProt P19971) | enzyme activity, inhibitor | – | 0.0027 |
| COc1ncccc1NS(=O)(=O)c1ccc(S(=O)(=O)F)c2c1CCNC2 | RALB (Homo sapiens, UniProt P11234, Y82F) | cell-free assay, inhibitor, fluorescence | – | > 100 |
| COCCn1c2nc(=O)n(-c3ccccc3)c(=O)c-2nc2ccccc21 | Genome polyprotein, methyltransferase (ZIKV, UniProt A0A024B7W1) | enzyme activity, inhibitor, TR-FRET | – | 6.8 |
| COc1c(-c2ccc3c(c2)OCO3)oc2c(ccc3occc32)c1=O | CDK2 with cyclin E1 | enzyme activity, inhibitor, ADP detection | – | > 100 |
| COc1cc(C(=O)N2CC[C@@H](O)[C@@H](N)C2)cc2nc(-c3cc4ccccc4n3CC3CC3)n(C)c12 | SCN5A | ion current, inhibitor | – | 39.8 |
| CC(C)C[C@H]1C(=O)N2CCC[C@H]2[C@]2(O)O[C@](NC(=O)[C@@H]3C=C4c5cccc6[nH]c(Br)c(c56)C[C@H]4N(C)C3)(C(C)C)C(=O)N12 | 5-hydroxytryptamine receptor 7 (HTR7, Homo sapiens, UniProt P34969) | cAMP, antagonist | – | 0.08 |
| CC(C)[C@H](NC(=O)[C@H](CCCNC(=N)N)NC(=O)N[C@@H](Cc1ccccc1)C(=O)O)C(=O)N[C@H](C=O)CCCNC(=N)N | Cathepsin B (CTSB, Homo sapiens, UniProt P07858) | enzyme activity, inhibitor, fluorescence | pH 5.5 | 0.00822 |
| C[C@H](N)Cn1ncc2ccc3c(c21)CCCO3 | 5-hydroxytryptamine receptor 6 (HTR6, Homo sapiens, UniProt P50406) | ligand displacement, radioligand | – | 19.6 |
| C[C@H]1COCCN1c1nc(NCc2cccnc2C(F)(F)F)c2cccnc2n1 | SCN5A | ion current, inhibitor | – | > 33 |
| COc1cc2oc(-c3ccc(O)c(O)c3)cc(=O)c2c(O)c1O | Genome polyprotein protease | enzyme activity, inhibitor | pH 8.5 | 5 |
| C[C@@H]1O[C@@H](OC[C@H]2O[C@@H](Oc3c(-c4ccc(O)c(O)c4)oc4cc(O)cc(O)c4c3=O)[C@H](O)[C@@H](O)[C@@H]2O)[C@H](O)[C@H](O)[C@H]1O | Genome polyprotein protease | enzyme activity, inhibitor, FRET | pH 7 | 104 |
| CC(C)N(C)[C@@H]1CC[C@H](N2CC[C@H](NC(=O)c3cccc(C(F)(F)F)c3)C2=O)[C@H](CS(=O)(=O)C(C)C)C1 | C-C chemokine receptor type 2 (CCR2, Homo sapiens, UniProt P41597) | cell-free assay | – | 0.0003 |
| O=c1cc(-c2ccccc2)oc2c1ccc1occc12 | CDK2 with cyclin E1 | enzyme activity, inhibitor, ADP detection | – | 7.9 |
| CC1=NCCc2c1[nH]c1cc(O)ccc21 | Receptor-type tyrosine-protein phosphatase C (PTPRC, Homo sapiens, UniProt P08575) | enzyme activity, inhibitor, fluorescence | – | 14 |
